According to ChEMBL document CHEMBL5390213 (ACS Med Chem Lett, 2023):
Active and inactive are the calls of the source. No cut-off for these calls is given here.

Legend:
CHP-134 [1] = assay: Growth inhibition of MYCN-amplified human CHP-134 cells assessed as reduction in cell viability measured after 3 days by Celltiter-glo assay; type: functional; conditions: CHP-134, 72 h, time 3 day
Method in brief: (§1)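 MYCN-amplified Kelly and CHP-134 neuroblastoma cells were exposed to a nine-point serial dilution for 3 days. Viability was read by CellTiter-Glo and normalized to DMSO-treated cells, and GI50 was calculated. Values are reported with standard error of the mean. The highest dose tested was 5.00 or 2.50 μM.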

[2] = Growth inhibition of MYCN-amplified human Kelly cells assessed as reduction in cell viability measured after 3 days by Celltiter-glo assay; type: functional; conditions: 72 h, time 3 day; method in brief: as §1
[3] = Microsomal stability in human liver microsomes assessed as half life; type: ADME, Microsome
Tubulin (Homo sapiens) [4] = biological target: T1, Tubulin (Homo sapiens) (UniProt P68371+Q9H4B7+P0DPH7+P68366+Q13509+Q71U36+P04350+Q3ZCM7+P07437+P68363+Q9BQE3+Q6PEY2+Q13885+Q9BVA1+Q9BUF5); assay: Inhibition of tubulin polymerization (unknown origin) assessed as destabilization of microtubule formation at 5 uM incubated for 45 mins by plate reader analysis; type: protein-complex assay
Kelly [5] = assay: Induction of cell cycle arrest in human Kelly cells assessed as accumulation of cells in G2/M phase at 100 nM measured after 24 hrs by PI/RNAse staining based flow cytometric analysis; type: functional
Method in brief: (§2)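 Cell cycle phase distribution, including G2/M fraction, quantified. n = 3 biological replicates, standard error. Unpaired two-tailed t test.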

CHP-134 [6] = assay: Induction of cell cycle arrest in human CHP-134 cells at 100 nM measured after 24 hrs by PI/RNAse staining based flow cytometric analysis; type: functional; method in brief: as §2
Kelly [7] = assay: Induction of cell cycle arrest in human Kelly cells assessed as increase in cyclin B1 expression at 100 nM measured after 24 hrs by Western blot analysis; type: functional, cell-based
Method in brief: (§3)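 Lysates immunoblotted for mitotic markers cyclin B1 and histone H3 phosphorylated at Ser10. GAPDH used as loading control. Levels compared against DMSO vehicle.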

CHP-134 [8] = assay: Induction of cell cycle arrest in human CHP-134 cells assessed as increase in cyclin B1 expression level at 100 nM measured after 24 hrs by Western blot analysis; type: functional, cell-based; method in brief: as §3
Kelly [9] = assay: Induction of cell cycle arrest in human Kelly cells assessed as increase in phospho-histone H3 expression at 100 nM measured after 24 hrs by Western blot analysis; type: functional, cell-based; method in brief: as §3
CHP-134 [10] = assay: Induction of cell cycle arrest in human CHP-134 cells assessed as increase in phospho-histone H3 expression at 100 nM measured after 24 hrs by Western blot analysis; type: functional, cell-based; method in brief: as §3
SK-N-BE(2)-C = assay: Antiproliferative activity against MYCN-amplified human SK-N-BE(2)-C cells assessed as reduction in cell viability measured after 3 days by Cell titer-glo assay; type: functional, cell-based; conditions: time 3.0 day
Tubulin (Homo sapiens) [11] = biological target: T1, Tubulin (Homo sapiens); assay: Disruption of microtubule network in human Kelly cells at 100 nM incubated for 24 hrs by DAPI staining based immunofluorescence analysis; type: cell-based
Method in brief: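 Immunostained for α-tubulin (Alexa-488) with DAPI nuclear counterstain. Microtubule network integrity and tubulin compaction around nuclei assessed from representative images.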

Kelly [12] = assay: Induction of cell cycle arrest in human Kelly cells assessed as increase in phospho-histone H3 expression at 500 nM measured after 24 hrs by Western blot analysis; type: functional, cell-based
Method in brief: (§4)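 Protein lysates were immunoblotted for the mitotic markers cyclin B1 and histone H3 phosphorylated at Ser10, with GAPDH as the loading control.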

CHP-134 [13] = assay: Induction of cell cycle arrest in human CHP-134 cells assessed as increase in phospho-histone H3 expression at 500 nM measured after 24 hrs by Western blot analysis; type: functional, cell-based; method in brief: as §4
Kelly [14] = assay: Effect on cell cycle distribution in human Kelly cells at 500 nM measured after 24 hrs by PI/RNAse staining based flow cytometric analysis; type: functional
Method in brief: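 Kelly cells were treated with 500 nM compound or DMSO for 24 h. Cell cycle phase distribution was then profiled and quantified, with n = 3 biological replicates and standard error shown.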

Kelly [15] = assay: Induction of cell cycle arrest in human Kelly cells assessed as increase in cyclin B1 expression at 500 nM measured after 24 hrs by Western blot analysis; type: functional, cell-based; method in brief: as §4
CHP-134 [16] = assay: Induction of cell cycle arrest in human CHP-134 cells assessed as increase in cyclin B1 expression level at 500 nM measured after 24 hrs by Western blot analysis; type: functional, cell-based; method in brief: as §4
Tubulin (Homo sapiens) [17] = biological target: T1, Tubulin (Homo sapiens); assay: Disruption of microtubule network in human Kelly cells at 500 nM incubated for 24 hrs by DAPI staining based immunofluorescence analysis; type: cell-based
Method in brief: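 Cells were then immunostained for α-tubulin (Alexa-488), with nuclei counterstained by DAPI. The microtubule network was examined in representative images.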

| Compound | GI50 (CHP-134 [1]) [nM] | GI50 [2] [nM] | other results |
| --- | --- | --- | --- |
| COc1cc(-c2nccn3cc(-c4ccc(C)cc4)nc23)cc(OC)c1OC | 7 | 12 | half-life [3]: 26 min; inhibition (Tubulin (Homo sapiens) [4]): Active; Activity (Kelly [5]): Active; Activity (CHP-134 [6]): Active; Activity (Kelly [7]): Active; Activity (CHP-134 [8]): Active; Activity (Kelly [9]): Active; Activity (CHP-134 [10]): Active; Activity (SK-N-BE(2)-C): Active; Activity (Tubulin (Homo sapiens) [11]): Active |
| COc1cc(-c2cccn3cc(-c4ccc(C(F)(F)F)cc4)nc23)cc(OC)c1OC | 2090 | > 5000 |  |
| COc1cc(-c2cccn3cc(-c4ccc(Cl)cc4)nc23)cc(OC)c1OC | 1620 | 3420 |  |
| COc1cc(-c2cccc3nc(-c4ccc(C)cc4)cn23)cc(OC)c1OC | 3320 | 4920 |  |
| COc1cc2c(c(OC)c1OC)-c1ccc(OC)c(=O)cc1[C@@H](NC(C)=O)CC2 [COLCHICINE] | 8 | 9 | half-life [3]: > 60 min; Activity (Kelly [7]): Active; Activity (CHP-134 [8]): Active; Activity (Kelly [9]): Active; Activity (CHP-134 [10]): Active |
| COc1c(Cl)cc(-c2nccn3cc(-c4ccc(C)cc4)nc23)cc1Cl | 79 | 165 | inhibition (Tubulin (Homo sapiens) [4]): Active; Activity (SK-N-BE(2)-C): Active |
| COc1c(F)cc(-c2nccn3cc(-c4ccc(C)cc4)nc23)cc1F | 175 | 402 | Activity (Kelly [12]): inactive; Activity (CHP-134 [13]): inactive; half-life [3]: 36.1 min; inhibition (Tubulin (Homo sapiens) [4]): Active; Activity (Kelly [14]): inactive; Activity (Kelly [15]): inactive; Activity (CHP-134 [16]): inactive; Activity (SK-N-BE(2)-C): Active; Activity (Tubulin (Homo sapiens) [17]): inactive |
| COc1cc(-c2cccn3cc(-c4ccc(F)cc4)nc23)cc(OC)c1OC | 1610 | 3000 |  |
| COc1c(Br)cc(-c2nccn3cc(-c4ccc(C)cc4)nc23)cc1Br | 469 | 504 |  |
| COc1cc(-c2cccn3cc(-c4ccc(C)cc4)nc23)cc(OC)c1OC | 152 | 217 | inhibition (Tubulin (Homo sapiens) [4]): Active |
| COc1ccc(-c2cn3cccc(-c4cc(OC)c(OC)c(OC)c4)c3n2)cc1 | 511 | 1370 |  |
| COc1cc(-c2cc(C)cn3cc(-c4ccc(C)cc4)nc23)cc(OC)c1OC | 381 | 717 |  |
| Cc1ccc(-c2cn3ccnc(-c4cc(F)cc(F)c4)c3n2)cc1 | 474 | 438 |  |
| Cc1ccc(-c2cn3ccnc(-c4cc(Cl)c(F)c(Cl)c4)c3n2)cc1 | > 2500 | > 2500 |  |
